Assay results reported in ChEMBL document CHEMBL6134855, “Peptidomimetics Activating the Proteasome: A New Perspective for Parkinson's Treatment” (J Med Chem, 2025).
Activity calls are given as the source filed them. No cut-off for these calls is given here. Where a SMILES comes first, the peptide text is derived from it. [ ]: non-standard residue; d: D form. N(4-MeOBn)Gly = COc1ccc(CNCC(=O)O)cc1; NMeY = CN[C@@H](Cc1ccc(O)cc1)C(=O)O; Gly(N-CH2CH2OH) = O=C(O)CNCCO; NMeK = CN[C@@H](CCCCN)C(=O)O; Nlys = NCCCCNCC(=O)O

Assays:
[1] = target: T1, 20S proteasome (Homo sapiens) (UniProt P49721+P20618+P28074+P28062+P28065+P28072+P25786+P25787+P25788+P25789+P28066+P60900+O14818+Q8TAA3+P40306+A5LHX3+P49720+P28070+Q99436); test: Activation of human erythrocyte-derived 20S proteasome chymotrypsin-like activity using succinyl-LeuLeuValTyr-AMC as substrate assessed as fold increase in activity incubated for 1 hr by fluorescence based analysis relative to control; conditions: filed as activator
Method in brief: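 h20S proteasome 0.002 mg/mL (2.8 nM) in 50 mM Tris/HCl pH 8.0, 2% DMSO final. Suc-LLVY-AMC 100 μM final. Modulators 1.0–50 μM (TAT/6R constructs 0.5–10 μM). AMC fluorescence ex 380/em 460 nm read every 2 min for 60 min at 37 °C. Activity relative to DMSO-treated latent proteasome (100%); ≥3 replicates.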

[2] = Proteolytic stability of compound in human plasma assessed as protease-mediated degradation by measuring compound remaining at 200 uM incubated for 30 mins by UHPLC analysis; assay type: ADME, cell-free; conditions: read-out: Stability
Method in brief: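 Compound (200 μM final, dissolved in water) incubated in human serum at 37 °C for 30 min. Samples every 5 min quenched 1:1 with 6% TCA and centrifuged. Supernatant analysed by UHPLC (UV 223 nm) for intact compound; cleavage sites identified by MS.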

[3] = target: T1, 20S proteasome (Homo sapiens); test: Activation of human erythrocyte-derived 20S proteasome chymotrypsin-like activity using Suc-LLVY-AMC as substrate assessed as fold increase in activity at 1.0 to 50 uM measured every two mins for 60 mins by fluorescence based analysis relative to control; conditions: filed as activator, dose 1-50 µM
Method in brief: (§1)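 Latent human 20S proteasome (0.002 mg/mL, 2.8 nM) in 50 mM Tris/HCl pH 8.0 with 2% DMSO. AMC substrates at 100 μM final (ex 380/em 460 nm); Dabcyl-EDANS at 15 μM final (ex 335/em 493 nm). Modulators at 1.0–50 μM; TAT- or 6R-containing constructs at 0.5–10 μM. Read every 2 min for 60 min at 37 °C. Activity relative to DMSO-treated proteasome (100%). ≥3 independent replicates.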

[4] = target: T1, 20S proteasome (Homo sapiens); test: Activation of human erythrocyte-derived 20S proteasome using Dabcyl-EDANS as FRET-type substrate assessed as fold increase in activity at 1.0 to 50 uM measured every two mins for 60 mins by fluorescence based analysis relative to control; assay type: cell-based; conditions: filed as activator, dose 1-50 µM; method in brief: as §1
[5] = target: T1, 20S proteasome (Homo sapiens); test: Activation of human erythrocyte-derived 20S proteasome chymotrypsin-like activity using Suc-LLVY-AMC as substrate at lower concentration measured every two mins for 60 mins by fluorescence based analysis; conditions: filed as activator; method in brief: as §1
[6] = target: T1, 20S proteasome (Homo sapiens); test: Activation of human erythrocyte-derived 20S proteasome using Dabcyl-EDANS as FRET-type substrate at lower concentration measured every two mins for 60 mins by fluorescence based analysis; assay type: cell-based; conditions: filed as activator; method in brief: as §1
[7] = target: T1, 20S proteasome (Homo sapiens); test: Activation of human erythrocyte-derived 20S proteasome using Dabcyl-EDANS as FRET-type substrate at 1.0 to 50 uM measured every two mins for 60 mins by fluorescence based analysis; assay type: cell-based; conditions: filed as activator, dose 1-50 µM; method in brief: as §1
[8] = target: T1, 20S proteasome (Homo sapiens); test: Activation of human erythrocyte-derived 20S proteasome trypsin-like activity using Boc-LRR-AMC as substrate at lower concentration measured every two mins for 60 mins by fluorescence based analysis; conditions: filed as activator; method in brief: as §1
[9] = target: T1, 20S proteasome (Homo sapiens); test: Activation of human erythrocyte-derived 20S proteasome caspase-like activity using Z-LLE-AMC as substrate at lower concentration measured every two mins for 60 mins by fluorescence based analysis; conditions: filed as activator; method in brief: as §1
[10] = target: T1, 20S proteasome (Homo sapiens); test: Activation of human erythrocyte-derived 20S proteasome chymotrypsin-like activity using Suc-LLVY-AMC as substrate at 1.0 to 50 uM measured every two mins for 60 mins by fluorescence based analysis; conditions: filed as activator, dose 1-50 µM
[11] = target: T1, 20S proteasome (Homo sapiens); test: Activation of human erythrocyte-derived 20S proteasome chymotrypsin-like activity using Suc-LLVY-AMC as substrate at 1 uM measured every two mins for 60 mins by fluorescence based analysis; conditions: filed as activator; method in brief: as §1
[12] = target: T1, 20S proteasome (Homo sapiens); test: Activation of human erythrocyte-derived 20S proteasome chymotrypsin-like activity using Suc-LLVY-AMC as substrate at higher concentration measured every two mins for 60 mins by fluorescence based analysis; conditions: filed as activator; method in brief: as §1
[13] = Permeability of compound in PBS incubated for 22 hrs by PAMPA-BBB assay; assay type: ADME
Method in brief: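 PAMPA-BBB with a 2% porcine brain lipid membrane. Compounds were diluted from 10 mM aqueous stocks to 500 μM in 0.1 M PBS containing 5% DMSO and incubated 22 h at 37 °C with shaking at 250 rpm. Read-out was fluorescence after reaction with 0.02% fluorescamine (absorbance at 290 nm for propranolol). Pe calculated as linear permeation velocity. Three biological replicates.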

## NCCCC[C@H](NC(=O)[C@H](CCCCN)NC(=O)[C@@H](N)CCCCN)C(=O)Nc1cc(NC(=O)[C@H](CCCCN)NC(=O)[C@H](CCCCN)NC(=O)[C@@H](N)CCCCN)cc(NC(=O)[C@H](CCCCN)NC(=O)[C@H](CCCCN)NC(=O)[C@@H](N)CCCCN)c1
[1]
  fold change (FC): 10

## H-KYFTGSKDWRSYYS-OH
[2]
  remaining at 0.5 h, 200 µM: ≤ 10%
[3]
  fold change (FC): 8
[4]
  fold change (FC): 12

## H-KYFTGSKDYRRYYS-OH
[2]
  remaining at 0.5 h, 200 µM: ≤ 10%
[5]
  Activity: Active
[6]
  Activity: Active

## COc1ccc(CN(CC(=O)N[C@@H](CCCNC(=N)N)C(=O)N[C@@H](CCCNC(=N)N)C(=O)N[C@@H](Cc2ccc(O)cc2)C(=O)N[C@@H](Cc2ccc(O)cc2)C(=O)N[C@@H](CO)C(=O)O)C(=O)[C@H](CC(=O)O)NC(=O)[C@H](CCCCN)NC(=O)[C@H](CO)NC(=O)CNC(=O)[C@@H](NC(=O)[C@H](Cc2ccccc2)NC(=O)CN(Cc2ccc(OC)cc2)C(=O)[C@@H](N)CCCCN)[C@@H](C)O)cc1 (H-K[N(4-MeOBn)Gly]FTGSKD[N(4-MeOBn)Gly]RRYYS-OH)
[7]
  Activity: Active
[5]
  Activity: Active
[6]
  Activity: Active
[8]
  Activity: Weak_effect
[9]
  Activity: Weak_effect

## C[C@@H](O)[C@H](NC(=O)[C@H](Cc1ccccc1)NC(=O)[C@H](Cc1ccc(O)cc1)NC(=O)[C@@H](N)CCCCN)C(=O)NCC(=O)N[C@@H](CO)C(=O)N[C@@H](CCCCN)C(=O)N[C@@H](CC(=O)O)C(=O)N[C@@H](Cc1c[nH]c2ccccc12)C(=O)N[C@@H](CCCNC(=N)N)C(=O)N(CCO)CC(=O)N[C@@H](Cc1ccc(O)cc1)C(=O)N[C@@H](Cc1ccc(O)cc1)C(=O)N[C@@H](CO)C(=O)O (H-KYFTGSKDWR[Gly(N-CH2CH2OH)]YYS-OH)
[7]
  Activity: Active
[10]
  Activity: Active; Lower Capacity Of Activation Is Observed

## C[C@@H](O)[C@H](NC(=O)[C@H](Cc1ccccc1)NC(=O)[C@H](Cc1ccc(O)cc1)NC(=O)CNCCCCN)C(=O)NCC(=O)N[C@@H](CO)C(=O)N[C@@H](CCCCN)C(=O)N[C@@H](CC(=O)O)C(=O)N[C@@H](Cc1c[nH]c2ccccc12)C(=O)N[C@@H](CCCNC(=N)N)C(=O)N(CCO)CC(=O)N[C@@H](Cc1ccc(O)cc1)C(=O)N[C@@H](Cc1ccc(O)cc1)C(=O)N[C@@H](CO)C(=O)O (H-[Nlys]YFTGSKDWR[Gly(N-CH2CH2OH)]YYS-OH)
[7]
  Activity: Active
[10]
  Activity: Active; Lower Capacity Of Activation Is Observed

## COc1ccc(CN(CC(=O)N[C@@H](CCCNC(=N)N)C(=O)N[C@@H](CCCNC(=N)N)C(=O)N[C@@H](Cc2ccc(O)cc2)C(=O)N[C@@H](Cc2ccc(O)cc2)C(=O)N[C@@H](CO)C(=O)O)C(=O)[C@H](CC(=O)O)NC(=O)[C@H](CCCCN)NC(=O)[C@H](CO)NC(=O)CNC(=O)[C@@H](NC(=O)[C@H](Cc2ccccc2)NC(=O)[C@H](Cc2ccc(O)cc2)NC(=O)[C@@H](N)CCCCN)[C@@H](C)O)cc1 (H-KYFTGSKD[N(4-MeOBn)Gly]RRYYS-OH)
[2]
  remaining at 0.5 h, 200 µM: < 30%
[7]
  Activity: Active
[5]
  Activity: Active
[6]
  Activity: Active
[8]
  Activity: Weak_effect
[9]
  Activity: Weak_effect

## C[C@@H](O)[C@H](NC(=O)[C@H](Cc1ccccc1)NC(=O)[C@H](Cc1ccc(O)cc1)NC(=O)CNCCCCN)C(=O)NCC(=O)N[C@@H](CO)C(=O)N(CCCCN)CC(=O)N[C@@H](CC(=O)O)C(=O)N[C@@H](Cc1ccc(O)cc1)C(=O)N[C@@H](CCCNC(=N)N)C(=O)N[C@@H](CCCNC(=N)N)C(=O)N[C@@H](Cc1ccc(O)cc1)C(=O)N[C@@H](Cc1ccc(O)cc1)C(=O)N[C@@H](CO)C(=O)O (H-[Nlys]YFTGS[Nlys]DYRRYYS-OH)
[11]
  Activity: Moderate_effect
[12]
  Activity: Active

## N=C(N)NCCC[C@H](NC(=O)CN)C(=O)N[C@@H](CCCCN)C(=O)N[C@@H](CCCCN)C(=O)N[C@@H](CCCNC(=N)N)C(=O)N[C@@H](CCCNC(=N)N)C(=O)N[C@@H](CCC(N)=O)C(=O)N1Cc2ccccc2CC1C(=O)N1[C@@H](C(=O)N[C@@H](CCCNC(=N)N)C(=O)N2CCC[C@H]2C(=O)N[C@@H](CO)C(=O)O)C[C@@H]2CCCC[C@@H]21 (some centres not stated)
[1]
  fold change (FC): 8

## C[C@@H](O)[C@H](NC(=O)[C@H](Cc1ccccc1)NC(=O)[C@H](Cc1ccc(O)cc1)NC(=O)CNCCCCN)C(=O)NCC(=O)N[C@@H](CO)C(=O)N[C@@H](CCCCN)C(=O)N[C@@H](CC(=O)O)C(=O)N[C@@H](Cc1ccc(O)cc1)C(=O)N[C@@H](CCCNC(=N)N)C(=O)N[C@@H](CCCNC(=N)N)C(=O)N[C@@H](Cc1ccc(O)cc1)C(=O)N[C@@H](Cc1ccc(O)cc1)C(=O)N[C@@H](CO)C(=O)O (H-[Nlys]YFTGSKDYRRYYS-OH)
[7]
  Activity: Active
[5]
  Activity: Active
[6]
  Activity: Active

## C[C@@H](O)[C@H](NC(=O)[C@H](Cc1ccccc1)NC(=O)[C@H](Cc1ccc(O)cc1)NC(=O)CNCCCCN)C(=O)NCC(=O)N[C@@H](CO)C(=O)N[C@@H](CCCCN)C(=O)N[C@@H](CC(=O)O)C(=O)N[C@@H](Cc1c[nH]c2ccccc12)C(=O)N[C@@H](CCCNC(=N)N)C(=O)N[C@@H](CO)C(=O)N[C@@H](Cc1ccc(O)cc1)C(=O)N[C@@H](Cc1ccc(O)cc1)C(=O)N[C@@H](CO)C(=O)O (H-[Nlys]YFTGSKDWRSYYS-OH)
[13]
  permeability: Impermeable

## CN[C@@H](CCCCN)C(=O)N(C)[C@@H](Cc1ccc(O)cc1)C(=O)N[C@@H](Cc1ccccc1)C(=O)N[C@H](C(=O)NCC(=O)N[C@@H](CO)C(=O)N[C@@H](CCCCN)C(=O)N[C@@H](CC(=O)O)C(=O)N[C@@H](Cc1c[nH]c2ccccc12)C(=O)N[C@@H](CCCNC(=N)N)C(=O)N[C@@H](CO)C(=O)N[C@@H](Cc1ccc(O)cc1)C(=O)N[C@@H](Cc1ccc(O)cc1)C(=O)N[C@@H](CO)C(=O)O)[C@@H](C)O (H-[NMeK][NMeY]FTGSKDWRSYYS-OH)
[7]
  Activity: Active

## COc1ccc(CN(CC(=O)N[C@@H](Cc2ccccc2)C(=O)N[C@H](C(=O)NCC(=O)N[C@@H](CO)C(=O)N[C@@H](CCCCN)C(=O)N[C@@H](CC(=O)O)C(=O)N[C@@H](Cc2ccc(O)cc2)C(=O)N[C@@H](CCCNC(=N)N)C(=O)N[C@@H](CCCNC(=N)N)C(=O)N[C@@H](Cc2ccc(O)cc2)C(=O)N[C@@H](Cc2ccc(O)cc2)C(=O)N[C@@H](CO)C(=O)O)[C@@H](C)O)C(=O)[C@@H](N)CCCCN)cc1 (H-K[N(4-MeOBn)Gly]FTGSKDYRRYYS-OH)
[11]
  Activity: Moderate_effect

## C[C@@H](O)[C@H](NC(=O)[C@H](Cc1ccccc1)NC(=O)[C@H](Cc1ccc(O)cc1)NC(=O)[C@@H](N)CCCCN)C(=O)NCC(=O)N[C@@H](CO)C(=O)N(CCCCN)CC(=O)N[C@@H](CC(=O)O)C(=O)N[C@@H](Cc1ccc(O)cc1)C(=O)N[C@@H](CCCNC(=N)N)C(=O)N[C@@H](CCCNC(=N)N)C(=O)N[C@@H](Cc1ccc(O)cc1)C(=O)N[C@@H](Cc1ccc(O)cc1)C(=O)N[C@@H](CO)C(=O)O (H-KYFTGS[Nlys]DYRRYYS-OH)
[12]
  Activity: Active
